Source: PMC5147053 (Drugs in Context, 2016)

Legend:
[1] = Safety assessment: treatment-emergent adverse events; type: in vivo, human
In short: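 Patients with advanced or metastatic cancer took single 150 mg oral doses of the test compound in a 3-period crossover: high-shear wet granulation, roller-compaction dry-milled and slurry-milled formulations, with washouts of 48 h to 5 days. Safety monitoring covered AEs, SAEs, physical exams, vital signs, lab tests and concomitant medications. TEAEs were graded by CTCAE v3.0 for all patients dosed at least once.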

[2] = oral; cited from earlier work
[3] = single 150 mg dose, N=14, regardless of causality

## Cc1cccc(-c2nn3c(c2-c2ccnc4ccc(C(N)=O)cc24)CCC3)n1 [Galunisertib]
[1]; 14 patients, any formulation
  SAEs or deaths during the study: no SAEs or deaths
  Study discontinuations due to TEAEs: no study discontinuations
  TEAEs determined to be related to galunisertib by the investigator: None
[1]; of 14 patients, any formulation, single 150 mg doses
  Number of patients reporting TEAEs regardless of causality: Five
[1]; [3]
  Number of patients with TEAE Convulsion (Grade 1): 1
  Number of patients with TEAE Dizziness (Grade 1): 1
  Number of patients with TEAE Hyperglycemia (Grade 1): 1
  Number of patients with TEAE Lymphopenia (Grade 3): 2
  Number of patients with TEAE Pyrexia (Grade 1): 1
  Number of patients with TEAE Vulvovaginitis (Grade 1): 1
[2]
  Mean terminal half-life: 8 h
  Time of peak plasma concentrations following administration: 0.5 to 2 h
